The values below come from ChEMBL document CHEMBL1137658, “Effect of caspofungin on metabolite profiles of Aspergillus species determined by nuclear magnetic resonance spectroscopy” (2007).

Assay [1] relates to Aspergillus terreus. The experiment in a line: Antifungal activity against Aspergillus terreus isolate 04-188-2548 after 48 hrs by broth microdilution method. It is filed as functional. Conditions: isolate 04-188-2548, 48 h. (In broth dilution the organism is exposed to a series of concentrations in liquid medium.)
In assay [2] the test system is Aspergillus niger. The experiment in a line: Antifungal activity against Aspergillus niger isolate 05-290-2479 after 48 hrs by broth microdilution method. The following applies: isolate 05-290-2479, 48 h. It is filed as functional. In short, it runs like this: (§1)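 Modified CLSI M38-A broth microdilution in RPMI 1640 with l-glutamine, 2% glucose (not 0.2%), MOPS pH 7. Serial drug dilutions 0.03125 to 16 μg/ml in microtiter plates stored at −70°C up to 3 weeks. Run in duplicate. MIC = lowest concentration completely inhibiting visible growth.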

Assay [3] relates to Aspergillus niger. The experiment in a line: Antifungal activity against Aspergillus niger isolate 05-112-3701 after 48 hrs by broth microdilution method. It is filed as functional. Conditions: isolate 05-112-3701, 48 h. Summed up:
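CLSI M38-A broth microdilution, modified to use RPMI 1640 with 2% glucose (instead of 0.2%), 0.3 g/liter l-glutamine and 0.165 M MOPS at pH 7. Drug twofold dilutions 0.03125–16 μg/ml. Run in duplicate. MIC is the lowest concentration with no visible growth. For the lipopeptide, MEC is read at 48 h as the lowest concentration giving aberrant hyphae under an inverted microscope.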

The subject of assay [4] is Aspergillus nidulans. The experiment in a line: Antifungal activity against Aspergillus nidulans isolate 05-326-1785 after 72 hrs by broth microdilution method. It is filed as functional. The following applies: isolate 05-326-1785, 72 h. In short, it runs like this:
as §1

In assay [5] the test system is Aspergillus nidulans. The experiment in a line: Antifungal activity against Aspergillus nidulans isolate 00-202661 after 72 hrs by broth microdilution method. The assay is classed as functional. The following applies: isolate 00-202661, 72 h. In short, it runs like this:
as §1

The test system of assay [6] is Aspergillus flavus. The experiment in a line: Antifungal activity against Aspergillus flavus ATCC 204304 after 48 hrs by broth microdilution method. It is filed as functional. Conditions: ATCC 204304, 48 h. Summed up: as §1
The subject of assay [7] is Aspergillus flavus. As to the kind of experiment: Antifungal activity against Aspergillus flavus isolate 05-314-1100 after 48 hrs by broth microdilution method. It is filed as functional. The following applies: isolate 05-314-1100, 48 h.
Assay [8] has as its system Aspergillus fumigatus. As to the kind of experiment: Inhibition of metabolite production in Aspergillus fumigatus ATCC 204305 assessed as lowest drug concentration required to inhibit 50% fungal metabolite production after 72 hrs in presence of 2 % glucose by NMR spectroscopy. It is filed as functional. Summed up:
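Caspofungin dilutions with A. fumigatus ATCC 204305 in RPMI 1640-2% glucose-MOPS, incubated 72 h. ¹H NMR of medium. MEP = lowest concentration giving ≥50% fall in malate, glycine betaine or fumarate peak areas.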

In assay [9] the test system is Aspergillus terreus. The experiment in a line: Inhibition of metabolite production in Aspergillus terreus isolate 06-059-2428 assessed as lowest drug concentration required to inhibit 50% ethanol production after 48 hrs in presence of 2 % glucose by NMR spectroscopy. It is filed as functional. Summed up:
(§2)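 Cultures grown in RPMI 1640-2% glucose-MOPS with drug series, 48 h. Culture media analysed by 600-MHz ¹H NMR. MEP taken from stack plots and peak integrals of resolved resonances, as lowest drug concentration suppressing nutrient use or metabolite production by ≥50%. Alternative MEP: lowest concentration raising fumarate >50%.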

Assay [10] has as its system Aspergillus terreus. The experiment in a line: Inhibition of metabolite production in Aspergillus terreus isolate 04-188-2548 assessed as lowest drug concentration required to inhibit 50% ethanol, fumarate, malate production after 48 hrs in presence of 2 % glucose by NMR spectroscopy. It is filed as functional. Summed up:
as §2

For assay [11], the system named is Aspergillus niger. The experiment in a line: Inhibition of metabolite production in Aspergillus niger isolate 05-112-3701 assessed as lowest drug concentration required to inhibit 50% citrate production after 48 hrs in presence of 2 % glucose by NMR spectroscopy. The assay is classed as functional. In short, it runs like this:
as §2

The subject of assay [12] is Aspergillus nidulans. The experiment in a line: Inhibition of metabolite production in Aspergillus nidulans isolate 05-326-1785 assessed as lowest drug concentration required to inhibit 50% fumarate production after 72 hrs in presence of 2 % glucose by NMR spectroscopy. The assay is classed as functional. In short, it runs like this: (§3)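 A. nidulans grows slowly, so spectra were recorded after 72 h incubation in RPMI 1640-2% glucose-MOPS with drug dilutions. 600-MHz ¹H NMR of culture medium. Fumarate peak integrals plotted against drug concentration. MEP = lowest concentration with ≥50% fall in fumarate.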

Assay [13] concerns Aspergillus nidulans. The experiment in a line: Inhibition of metabolite production in Aspergillus nidulans isolate 00-202661 assessed as lowest drug concentration required to inhibit 50% fumarate production after 72 hrs in presence of 2 % glucose by NMR spectroscopy. The assay is classed as functional. In short, it runs like this: as §3
Assay [14] has as its system Aspergillus flavus. As to the kind of experiment: Inhibition of metabolite production in Aspergillus flavus ATCC 204304 assessed as lowest drug concentration required to inhibit 50% fumarate, malate production after 48 hrs in presence of 2 % glucose by NMR spectroscopy. It is filed as functional. In short, it runs like this:
as §2

For assay [15], the system named is Aspergillus flavus. The experiment in a line: Inhibition of metabolite production in isolate Aspergillus flavus 05-314-1100 assessed as lowest drug concentration required to inhibit 50% fumarate, malate production after 48 hrs in presence of 2 % glucose by NMR spectroscopy. It is filed as functional, isolate  05-314-1100. Summed up: as §2
For assay [16], the system named is Aspergillus flavus. The experiment in a line: Increase in metabolite production in Aspergillus flavus isolate 05-314-1100 assessed as lowest drug concentration required to increase >50% fumarate production after 48 hrs in presence of 2 % glucose by NMR spectroscopy. The assay is classed as functional. In short, it runs like this:
as §2

Assay [17] deals with Aspergillus niger. As to the kind of experiment: Inhibition of metabolite production in Aspergillus niger isolate 05-290-2479 assessed as lowest drug concentration required to inhibit 50% citrate production after 48 hrs in presence of 2 % glucose by NMR spectroscopy. The assay is classed as functional. In short, it runs like this:
as §2

In assay [18] the test system is Aspergillus fumigatus. The experiment in a line: Inhibition of metabolite production in Aspergillus fumigatus ATCC 204305 assessed as lowest drug concentration required to inhibit 50% glycine betain, fumarate, malate production after 48 hrs in presence of 2 % glucose by NMR spectroscopy. It is filed as functional. Summed up:
as §2

For assay [19], the system named is Aspergillus fumigatus. The experiment in a line: Inhibition of metabolite production in Aspergillus fumigatus isolate 06-067-1639 assessed as lowest drug concentration required to inhibit 50% glycine betaine, fumarate, malate production after 48 hrs in presence of 2 % glucose by NMR spectroscopy. The assay is classed as functional. Summed up: as §2
Assay [20] deals with Aspergillus terreus. As to the kind of experiment: Antifungal activity against Aspergillus terreus isolate 06-059-2428 after 48 hrs by broth microdilution method. Conditions: isolate 06-059-2428, 48 h. The assay is classed as functional. In short, it runs like this: as §1
Assay [21] has as its system Aspergillus fumigatus. As to the kind of experiment: microbe, parasite or virus in culture. The following applies: isolate 06-067-1639, 48 h.
The test system of assay [22] is Aspergillus fumigatus. The experiment in a line: microbe, parasite or virus in culture. Conditions: ATCC 204305, 48 h.
The test system of assay [23] is Aspergillus fumigatus. As to the kind of experiment: microbe, parasite or virus in culture. Conditions: ATCC 204305, 72 h.

In brackets after ≈: the same amount, converted by molar mass.

With `C[C@@H]1[C@H](O)[C@@H](C)/C=C/C=C/C=C/C=C/C=C/C=C/C=C/[C@H](O[C@@H]2O[C@H](C)[C@@H](O)[C@H](N)[C@@H]2O)C[C@@H]2O[C@](O)(C[C@@H](O)C[C@@H](O)[C@H](O)CC[C@@H](O)C[C@@H](O)CC(=O)O[C@H]1C)C[C@H](O)[C@H]2C(=O)O` [AMPHOTERICIN B], the MIC in assay [1] was determined as 2 µg/mL (≈ 2.16 µM); in assay [2], 0.25 µg/mL (≈ 0.271 µM); in assay [3], 0.5 µg/mL (≈ 0.541 µM); in [4] it was 0.5 µg/mL (≈ 0.541 µM); in assay [5], 1 µg/mL (≈ 1.08 µM); in assay [6] it was 8 µg/mL (≈ 8.66 µM). Besides, the MIC in assay [7] was found to be 4 µg/mL (≈ 4.33 µM); in assay [20], 1 µg/mL (≈ 1.08 µM); in [21], 1 µg/mL (≈ 1.08 µM); in assay [22], 1 µg/mL (≈ 1.08 µM); in assay [23], 1 µg/mL (≈ 1.08 µM). For the same molecule, the Activity in [8] turned out to be 1 µg/mL; in assay [9], 0.06 µg/mL; in [10] it was 2 µg/mL; in [11], 0.25 µg/mL; in assay [12], 0.5 µg/mL; in assay [13], 0.25 µg/mL. Also, the Activity in assay [14] was determined as 2 µg/mL; in assay [15], 2 µg/mL; in assay [16], 0.06 µg/mL; in [17] it was 0.125 µg/mL; in assay [18], 0.25 µg/mL; in [19] it was 0.5 µg/mL.
